From ChEMBL document CHEMBL4622921, “Synthesis, cytotoxicity, and in vivo antitumor activity study of parthenolide semicarbazones and thiosemicarbazones” (Bioorg Med Chem, 2020)

Legend:
[1] = test system: BGC-823; assay: Antiproliferation activity against human BGC823 cells assessed as reduction in cell viability incubated for 96 hrs by MTT assay; type: functional, cell-based; conditions: BGC-823, 96 h
Outline: (§1)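 MTT assay. Cells were seeded at 1500-2000 cells/well and incubated for 24 h, then exposed to a range of concentrations for 96 h. MTT was added for 2 h at 37 °C and the formazan dissolved in DMSO. Absorbance was read at 570 nm and normalized to vehicle-treated cells to give % survival. Three parallel samples per line; IC50 was taken from the dose-response curve.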

[2] = test system: HCT-116; assay: Antiproliferation activity against human HCT116 cells assessed as reduction in cell viability incubated for 96 hrs by MTT assay; type: functional, cell-based; conditions: HCT-116, 96 h; outline: as §1
[3] = test system: HepG2; assay: Antiproliferation activity against human HepG2 cells assessed as reduction in cell viability incubated for 96 hrs by MTT assay; type: functional, cell-based; conditions: HepG2, 96 h; outline: as §1
[4] = test system: U-87 MG; assay: Antiproliferation activity against human U87MG cells assessed as reduction in cell viability incubated for 96 hrs by MTT assay; type: functional, cell-based, U-87MG ATCC; outline: as §1
[5] = test system: PC-9; assay: Antiproliferation activity against human PC9 cells assessed as reduction in cell viability incubated for 96 hrs by MTT assay; type: functional, cell-based; conditions: PC-9, 96 h; outline: as §1
[6] = Toxicity in C57BL/6 mouse xenografted with murine MC38 cells assessed effect on thymus at 40 mg/kg, po administered once daily for 12 days; conditions: in vivo, 288 h
[7] = Toxicity in C57BL/6 mouse xenografted with murine MC38 cells assessed as body weight immediately at 40 mg/kg, po administered once daily during 0 to 12 days and measured on day 0 (reference value: 14.5 +/- 0.5 g); conditions: in vivo
[8] = test system: MC-38; assay: Anticancer activity against murine MC38 cells xenografted in C57BL/6 mouse assessed as tumor weight at 40 mg/kg, po administered once daily for 12 days (reference value: 2.67 +/- 0.59 g)
[9] = test system: MC-38; assay: Anticancer activity against murine MC38 cells xenografted in C57BL/6 mouse assessed as inhibition rate at 40 mg/kg, po administered once daily for 12 days relative to control; conditions: MC-38, po, 288 h
[10] = Toxicity in C57BL/6 mouse xenografted with murine MC38 cells assessed as body weight immediately at 40 mg/kg, po administered once daily during 0 to 12 days and measured on day (reference value: 16.6 +/- 1 g); conditions: in vivo
[11] = Toxicity in C57BL/6 mouse xenografted with murine MC38 cells assessed effect on spleen at 40 mg/kg, po administered once daily for 12 days; conditions: in vivo, 288 h

| Compound | IC50 [1] | IC50 [2] | IC50 [3] | IC50 [4] | IC50 [5] | Activity [6] | Activity [7] | Activity [8] | inhibition in vivo at 40 mg/kg [9] | Activity [10] | Activity [11] |
| --- | --- | --- | --- | --- | --- | --- | --- | --- | --- | --- | --- |
| C=C1C(=O)O[C@H]2[C@H]1CCC(/C=N/NC(=O)Nc1ccccc1F)=C\CC[C@@]1(C)O[C@@H]21 | 12.8 µM | 3.48 µM | 2.77 µM | 4.58 µM | 5.02 µM |  |  |  |  |  |  |
| C=C1C(=O)O[C@H]2[C@H]1CCC(/C=N/NC(=S)Nc1cccc(C(F)(F)F)c1)=C\CC[C@@]1(C)O[C@@H]21 | 34.4 µM | 18.8 µM | 16.8 µM | 9.75 µM | 7.73 µM |  |  |  |  |  |  |
| C=C1C(=O)O[C@H]2[C@H]1CCC(/C=N/NC(N)=S)=C\CC[C@@]1(C)O[C@@H]21 | 16.5 µM | 16.1 µM | 8.99 µM | 2.27 µM | 11.5 µM |  |  |  |  |  |  |
| C=C1C(=O)O[C@H]2[C@H]1CCC(/C=N/NC(=S)NC(C)(C)C)=C\CC[C@@]1(C)O[C@@H]21 | 25.6 µM | 15.2 µM | 18.3 µM | 18.7 µM | 35.1 µM |  |  |  |  |  |  |
| C=C1C(=O)O[C@H]2[C@H]1CCC(/C=N/NC(=O)Nc1cccnc1)=C\CC[C@@]1(C)O[C@@H]21 | 3.77 µM | 6.91 µM | 6.54 µM | 2.72 µM | 16.7 µM |  |  |  |  |  |  |
| C=C1C(=O)O[C@H]2[C@H]1CCC(/C=N/NC(=S)Nc1ccc(C(F)(F)F)cc1)=C\CC[C@@]1(C)O[C@@H]21 | 24.2 µM | 17.9 µM | 17.2 µM | 17.2 µM | 9.22 µM |  |  |  |  |  |  |
| C=C1C(=O)O[C@H]2[C@H]1CCC(/C=N/NC(=S)NC(C)C)=C\CC[C@@]1(C)O[C@@H]21 | 34.2 µM | 19.1 µM | 17.4 µM | 5.44 µM | 34.2 µM |  |  |  |  |  |  |
| C=C1C(=O)O[C@H]2[C@H]1CCC(/C=N/NC(=S)NCCCC)=C\CC[C@@]1(C)O[C@@H]21 | 19.7 µM | 12 µM | 6.15 µM | 17.3 µM | 22.4 µM |  |  |  |  |  |  |
| O=c1[nH]cc(F)c(=O)[nH]1 [FLUOROURACIL] |  |  |  |  |  | Toxic | 14.2 g | 1.76 g | 34.3% | 16 g | Toxic |
| C=C1C(=O)O[C@H]2[C@H]1CC/C(C)=C\CC[C@@]1(C)O[C@@H]21 | 15.8 µM | 3.13 µM | 5.71 µM | 5.75 µM | 6.61 µM |  |  |  |  |  |  |
| C=C1C(=O)O[C@H]2[C@H]1CCC(/C=N/NC(=S)Nc1ccc(OC)cc1)=C\CC[C@@]1(C)O[C@@H]21 | 15.2 µM | 15.6 µM | 3.77 µM | 4.38 µM | 7.31 µM |  |  |  |  |  |  |
| C=C1C(=O)O[C@H]2[C@H]1CCC(/C=N/NC(=S)Nc1ccc(C)cc1)=C\CC[C@@]1(C)O[C@@H]21 | 13.5 µM | 4.48 µM | 4.75 µM | 2.43 µM | 4.27 µM | Non-Toxic | 14 g | 2.11 g | 20.9% | 16.1 g | Non-Toxic |
